Screening results: PubChem, several laboratories
UBC13 polyUb = inhibitors of human UBC13 polyubiquitin chain formation; P61088; TR-FRET; inhibition, % at 20 µM; actives 0.47% (n = 330,000); in the data active means inhibition above about 45%, passing the limit was not always enough
Target sequence (P61088 whole entry, looked up): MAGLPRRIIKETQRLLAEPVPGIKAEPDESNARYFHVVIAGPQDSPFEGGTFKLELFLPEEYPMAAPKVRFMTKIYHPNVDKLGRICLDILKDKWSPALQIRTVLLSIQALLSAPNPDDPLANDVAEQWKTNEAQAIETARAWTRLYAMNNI
MEKK3 PB1 HTS = MEKK3-MEK5 PB1 interaction, increase or decrease; Q99759; bead-based flow cytometry, Alexa488-MEK5 binding to MEKK3; actives lie on both sides; 0 = blocked by unlabeled MEK5, 100 = vehicle; binding response (% of control), % at 10 µM; actives 1.4% (n = 290,000); AID 1529;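 active means binding response more than 3 SD above or below the average of its plate-row segment, actives on both sides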;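 further: Alexa488 bead fluorescence after subtracting the streptavidin-only scavenger bead signal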
Target sequence (Q99759 whole entry, looked up): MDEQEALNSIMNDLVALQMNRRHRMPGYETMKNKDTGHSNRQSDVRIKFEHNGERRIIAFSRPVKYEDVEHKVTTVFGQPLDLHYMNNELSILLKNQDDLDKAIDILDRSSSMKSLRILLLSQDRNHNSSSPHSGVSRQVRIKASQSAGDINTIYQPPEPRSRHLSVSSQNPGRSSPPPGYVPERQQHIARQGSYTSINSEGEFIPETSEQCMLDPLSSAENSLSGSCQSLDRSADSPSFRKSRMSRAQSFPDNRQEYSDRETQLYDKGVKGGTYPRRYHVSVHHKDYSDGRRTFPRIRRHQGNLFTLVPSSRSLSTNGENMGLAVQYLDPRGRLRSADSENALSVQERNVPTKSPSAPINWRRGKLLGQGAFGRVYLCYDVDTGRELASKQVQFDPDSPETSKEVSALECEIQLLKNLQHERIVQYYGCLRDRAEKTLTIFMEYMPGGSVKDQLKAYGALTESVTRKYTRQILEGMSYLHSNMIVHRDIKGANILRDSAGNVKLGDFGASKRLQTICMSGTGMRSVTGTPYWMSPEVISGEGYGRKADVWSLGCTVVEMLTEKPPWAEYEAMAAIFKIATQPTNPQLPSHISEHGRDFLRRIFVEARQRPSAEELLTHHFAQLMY
MEKK2 mut-MEK5 = signal of MEK5 binding to mutant human MEKK2 PB1 domain | bead flow cytometry, Alexa488-MEK5 binding to MEKK2 mutant | percent response, % at 10 µM | actives 0.35% (n = 290,000) | AID 1530; in the data active means percent response above about 24%, passing the limit was not always enough
PREPL inhibitor = inhibitors of human prolyl oligopeptidase-like enzyme PREPL; recombinant PREPL, fluorescence polarization activity-based probe; Q4J6C6; inhibition, % at 5.96 µM; actives 0.68% (n = 320,000); in the data active means inhibition above about 43%;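 further: 0% = enzyme with DMSO and 100% = wells lacking enzyme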
Apaf1 inhib = inhibitors of human Apaf-1 apoptosome; AID 489030; actives 0.71% (n = 330,000); reconstituted apoptosome caspase-3 activity, DEVD-Rh110 fluorescence; inhibition, % at 20 µM; active means inhibition of at least 40% at 20 µM;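 further: plate controls were DMSO wells for no effect and DEVD-CHO caspase inhibitor wells for full effect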
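Material: cell-free apoptosome with Apaf-1, procaspase-3 and caspase-9; Buffer or medium: Hepes pH 7.5 with detergent and BSA; Reagent: cytochrome c trigger plus (Z-DEVD)2-Rh110 caspase-3 substrate; Times: compound with Apaf-1, dATP, procaspase-3 30 min, then 50 min reaction, room temperature; Technique: Rh110 fluorescence intensity.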
MEKK2wt PB1 HTS = raises or lowers MEK5 binding to wildtype human MEKK2 PB1 domain; actives 1.1% (n = 290,000); binding response (% of control), % at 10 µM; bead flow cytometry, Alexa488-MEK5 binding to MEKK2 WT; actives lie on both sides; in the data active means binding response below about 67% or above about 130%
MEKK2wt confirm = raises or lowers MEK5 binding to wildtype human MEKK2, retest | actives 2.4% (n = 5,900) | shares compounds with MEKK3 PB1 HTS | binding response (% of control), % at 10 µM | AID 1892 | bead flow cytometry, Alexa488-MEK5 binding to MEKK2 WT; actives lie on both sides; in the data active means binding response below about 16% or above about 210%; inactive means in between
MEKK2mut confirm = signal of MEK5 binding to mutant human MEKK2, retest; shares compounds with MEKK3 PB1 HTS; bead flow cytometry, Alexa488-MEK5 binding to MEKK2 mutant; percent response, % at 10 µM; actives 2% (n = 5,900); AID 1893; in the data active means percent response mostly above about 71%, no sharp cut-off; inactive means mostly below about 38%;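 further: higher means compound restores mutant binding toward wildtype level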
MEKK3-MEK5 inh = confirmation of inhibitors of MEK5 binding to human MEKK3; shares compounds with MEKK3 PB1 HTS; bead flow cytometry, Alexa488-MEK5 binding to MEKK3; stronger effect = lower value; binding response (% of control), % at 10 µM; actives 1.8% (n = 5,900);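 active means binding response below 72% of control, or above a set upper limit, though filed actives all read lower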;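 further: 100% = DMSO only wells and 0% = binding blocked by excess unlabeled MEK5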
* = called active by the depositor; [ ] = dose if it differs, or a comment. Most compounds without a hit are left out; they make up all but 3.1% or so of the library.

What do the screens show for `CCN(CC)S(=O)(=O)c1ccc(C)c(NC(=O)COc2ccc3c(C)cc(=O)oc3c2)c1`?
UBC13 polyUb: 16.5; MEKK3 PB1 HTS: 106.0; MEKK2 mut-MEK5: 15.0; PREPL inhibitor: -1.2; Apaf1 inhib: 9.9; MEKK2wt PB1 HTS: 86.0

What do the screens show for `COc1cc(O)c(C(CC(=O)N2CCN(c3ccccc3)CC2)c2ccc3c(c2)OCO3)c(OC)c1` (centres undefined)?
UBC13 polyUb: 6.5; MEKK3 PB1 HTS: 130.0*; MEKK2 mut-MEK5: 0.0; PREPL inhibitor: 6.3; Apaf1 inhib: 13.9; MEKK2wt PB1 HTS: 153.0*; MEKK2wt confirm: 100.0; MEKK2mut confirm: -7.0; MEKK3-MEK5 inh: 104.0

How did [O-]/C(=C(\C(=S)NCc1ccccc1)[n+]1ccccc1)c1ccc(Cl)s1 do in these assays?
UBC13 polyUb: -13.3; MEKK3 PB1 HTS: 74.0*[inhibitor]; MEKK2 mut-MEK5: -3.0; PREPL inhibitor: 16.5; Apaf1 inhib: 18.8; MEKK2wt PB1 HTS: 81.0; MEKK2wt confirm: 102.0; MEKK2mut confirm: -3.0; MEKK3-MEK5 inh: 102.0

What do the screens show for `CC(NC(=O)C(C)(C)C)c1nc2ccccc2n1C` (centres undefined)?
UBC13 polyUb: -3.5; MEKK3 PB1 HTS: 0.0*[inhibitor]; MEKK2 mut-MEK5: -16.0; PREPL inhibitor: 3.0; Apaf1 inhib: 5.5; MEKK2wt PB1 HTS: 0.0*[inhibitor]; MEKK2wt confirm: 108.0; MEKK2mut confirm: 7.0; MEKK3-MEK5 inh: 101.0

How did COc1ccc2c(c1OC)C(=O)O[C@@H]2[C@H]1c2c(cc3c(c2OC)OCO3)CCN1C do in these assays?
UBC13 polyUb: 4.3; MEKK3 PB1 HTS: 107.0; MEKK2 mut-MEK5: -1.0; PREPL inhibitor: 3.9; Apaf1 inhib: -6.2; MEKK2wt PB1 HTS: 105.0

What do the screens show for `CN(C)CCCN(C(=O)CCOc1ccccc1)c1nc2c(F)cccc2s1`?
MEKK3 PB1 HTS: 105.0; MEKK2 mut-MEK5: 41.0; MEKK2wt PB1 HTS: 146.0*; MEKK2wt confirm: 142.0; MEKK2mut confirm: 24.0; MEKK3-MEK5 inh: 106.0

What do the screens show for `S=c1[nH]nc(C2CCCCC2)n1/N=C/c1cccc(Cl)c1Cl`?
UBC13 polyUb: 4.9; MEKK3 PB1 HTS: 95.0; MEKK2 mut-MEK5: -2.0; Apaf1 inhib: 15.2; MEKK2wt PB1 HTS: 92.0

How did COCCN(C(=S)Nc1cccc(OC)c1)C1CCN(C(C)C)CC1 do in these assays?
UBC13 polyUb: 4.7; MEKK3 PB1 HTS: 137.0*; MEKK2 mut-MEK5: 0.0; PREPL inhibitor: 8.7; Apaf1 inhib: 12.4; MEKK2wt PB1 HTS: 108.0; MEKK2wt confirm: 106.0; MEKK2mut confirm: 6.0; MEKK3-MEK5 inh: 101.0

Results for O=C(N/N=C\C=C\c1ccco1)c1cc(-c2ccc3ccccc3c2)n[nH]1 ?
UBC13 polyUb: 19.0; MEKK3 PB1 HTS: 132.0*; MEKK2 mut-MEK5: 0.0; PREPL inhibitor: 14.4; Apaf1 inhib: 19.0; MEKK2wt PB1 HTS: 100.0; MEKK2wt confirm: 90.0; MEKK2mut confirm: -9.0; MEKK3-MEK5 inh: 99.0

What do the screens show for `Cc1c(NC(=O)c2ccc3c(c2)OCO3)cccc1-c1nc2ccccc2o1`?
UBC13 polyUb: -10.3; MEKK3 PB1 HTS: 131.0*; MEKK2 mut-MEK5: 4.0; PREPL inhibitor: -11.4; Apaf1 inhib: 17.7; MEKK2wt PB1 HTS: 113.0; MEKK2wt confirm: 108.0; MEKK2mut confirm: 13.0; MEKK3-MEK5 inh: 111.0

What do the screens show for `COc1cc(OC)c2c(c1)C(=O)OC2`?
UBC13 polyUb: 4.9; MEKK3 PB1 HTS: 131.0*; MEKK2 mut-MEK5: 0.0; PREPL inhibitor: 5.9; Apaf1 inhib: -8.7; MEKK2wt PB1 HTS: 106.0; MEKK2wt confirm: 99.0; MEKK2mut confirm: 2.0; MEKK3-MEK5 inh: 99.0

Results for O=C(NC1CC1)C1=C[C@H](c2ccc(Br)cc2)C[C@H](OCc2ccc(CO)cc2)O1 ?
UBC13 polyUb: 5.5; MEKK3 PB1 HTS: 94.0; MEKK2 mut-MEK5: -5.0; PREPL inhibitor: 15.3; Apaf1 inhib: 14.3; MEKK2wt PB1 HTS: 93.0

Results for CC(C)Oc1ccc(CNCC2(O)CCOC(C)(C)C2)cc1 (centres undefined) ?
UBC13 polyUb: 0.1; MEKK3 PB1 HTS: 101.0; MEKK2 mut-MEK5: -3.0; PREPL inhibitor: -8.2; Apaf1 inhib: 2.3; MEKK2wt PB1 HTS: 99.0

What do the screens show for `CCCCCNCC(=O)Nc1cccc(C(=O)Nc2cccc(C(F)(F)F)c2)c1`?
UBC13 polyUb: 29.0; MEKK3 PB1 HTS: 97.0; MEKK2 mut-MEK5: 29.0; PREPL inhibitor: 1.2; Apaf1 inhib: -3.3; MEKK2wt PB1 HTS: 174.0*; MEKK2wt confirm: 157.0; MEKK2mut confirm: 20.0; MEKK3-MEK5 inh: 106.0

Results for O=c1[nH]nc(CNc2ccc(OC(F)(F)F)cc2)c2ccccc12 ?
UBC13 polyUb: 5.0; MEKK3 PB1 HTS: 39.0*[inhibitor]; MEKK2 mut-MEK5: -17.0; PREPL inhibitor: 12.7; Apaf1 inhib: 12.1; MEKK2wt PB1 HTS: 50.0; MEKK2wt confirm: 100.0; MEKK2mut confirm: -4.0; MEKK3-MEK5 inh: 104.0

How did Cc1ccc(C)c(CN2CCC(CNC(=O)Nc3ccc(Br)cc3F)CC2)c1 do in these assays?
UBC13 polyUb: 16.5; MEKK3 PB1 HTS: 109.0; MEKK2 mut-MEK5: 22.0; Apaf1 inhib: 2.0; MEKK2wt PB1 HTS: 140.0*; MEKK2wt confirm: 148.0; MEKK2mut confirm: 18.0; MEKK3-MEK5 inh: 104.0

What do the screens show for `CN(Cc1cccc(C(F)(F)F)c1)C(=O)C1CCC(=O)N(CC2CCCCC2)C1` (centres undefined)?
UBC13 polyUb: 8.2; MEKK3 PB1 HTS: 97.0; MEKK2 mut-MEK5: -2.0; PREPL inhibitor: 13.4; Apaf1 inhib: 13.2; MEKK2wt PB1 HTS: 99.0

How did O=C(COC(=O)CNC(=O)c1ccc(Cl)cc1Cl)NC1CCCCCCC1 do in these assays?
UBC13 polyUb: -4.4; PREPL inhibitor: -0.3; Apaf1 inhib: 11.7

What do the screens show for `CN(c1ccccc1)S(=O)(=O)c1cccc(NC(=O)C2=NNC(=O)CC2)c1`?
UBC13 polyUb: -6.5; PREPL inhibitor: 19.9; Apaf1 inhib: 11.8

Results for CCCOC1CCCN(C(=O)c2ccc(OC3CCN(Cc4ccccn4)CC3)cc2)C1 (centres undefined) ?
UBC13 polyUb: -1.9; MEKK3 PB1 HTS: 90.0; MEKK2 mut-MEK5: -9.0; PREPL inhibitor: -0.1; Apaf1 inhib: 14.9; MEKK2wt PB1 HTS: 89.0

What do the screens show for `Cc1ccc(N(C(=O)CNC(=O)c2ccco2)C(C(=O)NC2CCCCC2)c2cccnc2)cc1` (centres undefined)?
UBC13 polyUb: 4.2; MEKK3 PB1 HTS: 99.0; MEKK2 mut-MEK5: 2.0; PREPL inhibitor: -3.5; Apaf1 inhib: 10.6; MEKK2wt PB1 HTS: 100.0

Results for COc1ccc(N2CCC(CNC(=O)Nc3cccc(OC)c3)C2)cc1 (centres undefined) ?
UBC13 polyUb: -2.0; MEKK3 PB1 HTS: 99.0; MEKK2 mut-MEK5: 2.0; PREPL inhibitor: 16.0; Apaf1 inhib: -4.8; MEKK2wt PB1 HTS: 100.0
